High-throughput results (PubChem BioAssay)
PRMT1 inh = blocks human protein arginine methyltransferase 1 | Q99873 | recombinant PRMT1, activity-based probe fluorescence polarization | inhibition, % at 2.79 µM | 370,000 compounds, 1.3% hits | AID 652257;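 active = inhibition above about 21% made by adding two undisclosed values, limit read from the data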
eLon inh = E. coli protease La inhibition; AID 602123; P0A9M0; 360,000 compounds, 0.42% hits; inhibition, % at 7.94 µM; purified E. coli Lon protease, fluorescence polarization; in the data active = inhibition above about 13%, passing the limit was not always enough;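 note: 0% = enzyme with probe and DMSO and 100% = no enzyme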
TDP2 absorb = TDP2 (human) inhibition, absorbance primary screen | recombinant TDP2, T5PNP hydrolysis, p-nitrophenol absorbance 415 nm | AID 720702 | inhibition, % at 12.8 µM | 370,000 compounds, 0.34% hits;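 active = inhibition above the mean of all tested compounds plus 3 SD, set per campaign, cut at about 25% in these data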;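 note: 0% = DMSO with enzyme and 100% = buffer with substrate but no TDP2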
Target sequence (O95551 whole entry, looked up): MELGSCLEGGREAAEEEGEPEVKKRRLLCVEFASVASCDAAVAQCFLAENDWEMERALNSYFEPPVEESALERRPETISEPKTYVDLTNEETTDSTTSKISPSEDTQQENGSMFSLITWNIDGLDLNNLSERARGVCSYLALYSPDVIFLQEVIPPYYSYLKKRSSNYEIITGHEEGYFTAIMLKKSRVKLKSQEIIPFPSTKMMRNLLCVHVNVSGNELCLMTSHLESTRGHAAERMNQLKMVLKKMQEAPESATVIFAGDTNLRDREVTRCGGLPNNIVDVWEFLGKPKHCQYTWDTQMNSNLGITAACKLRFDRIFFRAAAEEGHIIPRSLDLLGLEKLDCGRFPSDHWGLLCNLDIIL
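Incubation: 2 h at 37 °C; Test system: recombinant human TDP2; Quantity: enzyme 120 nM; Read-out basis: percent inhibition; Medium: 50 mM Tris-HCl pH 7.5 with Mg2+, KCl, DTT, BSA; Repeats: single replicate; Compound: 12.8 µM single point, 1% DMSO; Signal: epi absorbance; Reagent: 5 mM T5PNP chromogenic substrate; Benchmarks: no-enzyme high, DMSO-plus-enzyme low.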
GSTO1 counter = counter-screen for RBBP9 inhibitors: inhibitors of human GSTO1; P78417; recombinant GSTO1, activity-based probe fluorescence polarization; inhibition, % at 5.96 µM; 300,000 compounds, 1.1% hits;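 active = inhibition above the campaign mean inhibition plus 3 SD, cut at about 35% in these data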;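 note: 0% = GSTO1-1 with DMSO and 100% = wells lacking GSTO1-1 enzyme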
Target sequence (P78417 whole entry, looked up): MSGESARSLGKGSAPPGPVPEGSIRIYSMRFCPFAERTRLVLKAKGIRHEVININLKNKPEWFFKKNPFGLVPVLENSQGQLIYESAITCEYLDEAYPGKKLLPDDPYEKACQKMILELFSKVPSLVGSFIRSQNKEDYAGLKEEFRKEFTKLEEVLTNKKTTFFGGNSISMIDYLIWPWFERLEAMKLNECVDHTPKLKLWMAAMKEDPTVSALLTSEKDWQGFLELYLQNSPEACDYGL
PAD4 FP inh = PAD4 (human) enzyme inhibition; Q9UM07; recombinant PAD4, RCA probe fluorescence polarization; inhibition, % at 6.36 µM; 330,000 compounds, 0.41% hits; AID 485272;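 active = percent inhibition above a cutoff equal to the mean of all tested compounds plus 3 SD, cut at about 15% in these data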;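 note: 0% = PAD4 with RCA probe and DMSO and 100% = probe without PAD4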
eLon confirm = E. coli Lon inhibition confirmation. shares compounds with eLon inh. purified E. coli Lon, fluorescence polarization. inhibition, % at 7.94 µM. 1,400 compounds, 31% hits. AID 602230; in the data active = inhibition above about 16%;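 note: 0% = enzyme with probe and DMSO and 100% = no enzyme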
* = called active by the depositor; nt = no result given; + = active, no number. This is a sample that favours compounds with a hit; in the whole collection about 2.5% have one here.

SMILES	PRMT1 inh	eLon inh	TDP2 absorb	GSTO1 counter	PAD4 FP inh	eLon confirm
CCOC(=O)C1=C(C)NC(=S)N(C(C)=O)C1c1ccccc1 (stereo unspecified)	-1	17*	-5	1	0	1
O=C(CSc1nc2ccccc2o1)Nc1nc2ccccc2s1	0	-9	-4	-8	-1	nt
C=CCN(CC#CC(=C)C)Cc1ccc(OC)cc1OC	0	nt	-3	nt	nt	nt
Cc1cc(NC(=O)CSc2cn(CCNC(=O)c3ccccc3)c3ccccc23)no1	nt	20*	nt	-3	-1	-7
Cc1ccc(C(=O)NCCc2ccc(F)cc2)s1	4	14*	-8	-4	-2	-7
Cc1ccc(-c2[nH]nc3c2C(c2cccnc2)C(C#N)=C(N)O3)cc1 (stereo unspecified)	-1	2	14	27	-7	nt
COc1ccc(C2Nc3ccccc3NC3=C2C(=O)CC(C)(C)C3)cc1O (stereo unspecified)	2	19*	5	1	-3	9
CCc1ccc(S(=O)(=O)/N=C2\C=C(NS(=O)(=O)c3ccccc3)C(=O)c3ccccc32)cc1	6	9	18	nt	nt	nt
CCn1c2ccccc2c2cc(NS(=O)(=O)c3ccccc3C)ccc21	-3	14*	0	0	-1	-4
CCOc1ccccc1NC(=O)Nc1cccc(NC(C)=O)c1	-6	9	10	-2	-3	nt
C#CCNC(=O)C1=C[C@@H](c2coc3ccccc3c2=O)C[C@@H](OCCCCO)O1	1	19*	0	10	-13	29*
CCNC(=O)COC(=O)Cc1ccc(Cl)cc1Cl	3	-2	3	2	-3	nt
COCc1cc(C)nc(NC2CC(C)(C)NC(C)(C)C2)c1C#N	0	8	10	11	-4	nt
COc1ccc(-c2onc3ccc(Br)cc23)cc1	17	39*	-1	1	-2	86*
COC(=O)CN(c1ccc2c(c1)OCO2)S(C)(=O)=O	-3	17*	12	2	1	7
Cc1ccc(NC(=O)N(Cc2cccs2)Cc2cc3cc4c(cc3[nH]c2=O)OCO4)cc1	0	nt	-7	4	0	nt
CC(=O)C1=C(C)N(Cc2ccc(F)cc2)C(=S)NC1c1ccc(Cl)cc1 (stereo unspecified)	0	nt	-1	nt	nt	nt
Cc1c(CC(=O)N2CCC(O)CC2)c(=O)oc2cc3c(cc12)CCC1(CCCCC1)O3	3	-5	5	nt	nt	nt
Cc1ccc(NC(=O)COc2ccccc2C(N)=O)cc1S(=O)(=O)N1CCCCCC1	0	22*	-6	nt	-1	1
CCCC(=O)OC12CCCN(C1)/C(=C/c1ccc(Cl)cc1)C2 (stereo unspecified)	-2	nt	4	nt	nt	nt
S=C(NCc1cccc(Cl)c1)OC1CCC12CCC(c1ccccc1)CC2 (stereo unspecified)	-2	nt	13	nt	nt	nt
CCOC(=O)CSc1nnc(Cc2cc(=O)[nH]c(=O)[nH]2)n1-c1ccc(Cl)cc1	nt	15*	nt	4	2	12
C=CCN(CC=C)c1nc2ccccc2nc1C(C#N)C(=O)OC(C)C (stereo unspecified)	0	16*	-1	8	-7	-12
CCCCN1C[C@@H](COCc2ccccc2)Oc2cccc(F)c2S1(=O)=O	-1	nt	-6	nt	nt	nt
O=[N+]([O-])c1ccc(C(O)CN2CCN(c3ccccc3)CC2)cc1 (stereo unspecified)	-1	-14	-5	0	-3	nt
SMILES	PRMT1 inh	eLon inh	TDP2 absorb	GSTO1 counter	PAD4 FP inh	eLon confirm
NC(=O)c1c(N)[nH]c(C(=O)c2ccccc2)c1-c1ccccc1C(F)(F)F	-1	nt	-6	nt	nt	nt
O=C(CN1C(=O)NC2(CCCCC2)C1=O)Nc1ccc2[nH]c(=O)[nH]c2c1	4	40*	1	nt	1	-8
Cc1cc(C)n2nc(SCc3cc(=O)oc4ccc5ccccc5c34)nc2n1	-1	14*	-2	6	-4	-12
O=C1C(NC(=O)N2c3ccccc3C=Cc3ccccc32)CCCCN1Cc1cccc(C(F)(F)F)c1 (stereo unspecified)	0	nt	-1	nt	nt	nt
CC1=NN(C(=S)Nc2ccccc2)C(c2ccccc2)C1 (stereo unspecified)	2	84*	3	-6	-1	9
NC(=O)c1cc2c3ccccc3ccn2c1-c1ccccc1	12	25*	18	12	-10	18*
C=CCN1[C@H](CC(C)C)COc2cc(N3CCCC3)ccc2S1(=O)=O	0	nt	-2	nt	nt	nt
Cc1ccc(Cn2cc(CN3[C@@H](Cc4ccccc4)COc4cc(Br)ccc4S3(=O)=O)nn2)cc1	-2	nt	-4	nt	nt	nt
O=C(O)C1CSC(c2ccc(O)c([N+](=O)[O-])c2)N1 (stereo unspecified)	6	12	9	nt	nt	nt
COCCn1nc2cc(C(=O)NCc3cc(C(F)(F)F)cc(C(F)(F)F)c3)ccc2c1OC	-1	21*	-4	0	-3	-8
CC(Sc1ccc(S(=O)(=O)N(C)C)cn1)C(=O)NC1CCCC1 (stereo unspecified)	9	25*	-2	nt	2	-34
O=S(=O)(c1cccs1)N1CN(Cc2cccs2)c2nc3ccccc3nc21	1	18*	-13	-3	3	-34
Cc1ccc([C@H]2C(C(=O)O)=CC[C@@H](c3ccc(C(C)C)cc3)N2S(=O)(=O)c2ccc(C)cc2)cc1	0	16*	-4	nt	9	-3
CCCCCC(C)NC(=O)c1cc(S(=O)(=O)N2CCCCC2)ccc1N1CCOCC1 (stereo unspecified)	-3	22*	10	nt	1	6
COCCN(C(=O)C1=COCCO1)c1c(N)n(CC(C)C)c(=O)[nH]c1=O	7	24*	7	nt	-2	7
Cc1ccsc1C1C=C(c2cccc(Br)c2)Nc2ncnn21 (stereo unspecified)	nt	60*	nt	7	-6	66*
COc1ccc(CN(CC(=O)NCc2ccc(F)cc2)C(=O)CCC(=O)Nc2cc(C)ccn2)cc1	0	-1	-7	3	-3	nt
CN(CC(=O)O)S(=O)(=O)c1cccs1	-1	-7	5	2	-9	nt
O=C(Oc1ccc2c(c1)O/C(=C\c1ccncc1)C2=O)c1ccccc1	13	24*	6	0	-1	32*
CCCCOCCCNC(=O)C[C@H]1C(=O)N(Cc2ccc(OC)cc2)C2=CCCC[C@@]21C(=O)OCC	-1	nt	-1	nt	nt	nt
CCCCN(C(=O)c1ccc([N+](=O)[O-])o1)c1c(N)n(CC(C)C)c(=O)[nH]c1=O	9	40*	-6	16	-8	29*
Cc1c(NC(=O)c2cc(Br)ccc2Cl)cccc1-n1cnnn1	-3	20*	6	nt	-1	-4
O=C(NCCN1CCOCC1)c1cc(-c2ccccc2)nc2ccccc12	-2	0	-12	nt	nt	nt
